Test results published in ChEMBL document CHEMBL4177578, “Synthesis, pharmacological activities and molecular docking studies of pyrazolyltriazoles as anti-bacterial and anti-inflammatory agents” (Bioorg Med Chem, 2017).
Values after ≈ are worked out from the molar mass of the structure shown. Active and inactive are the calls of the source. The calls are words filed in the database; no cut-off is given here.

How the values were obtained:
Salmonella paratyphi [1] = assay: Antimicrobial activity against Salmonella paratyphi at 1 mg/ml incubated for 20 to 30 mins followed by incubation for 24 hrs at 37 degC by agar plate method; format: functional, Salmonella enterica subsp. enterica serovar Paratyphi A; conditions: for zone of inhibition at 1000 µg/mL: Salmonella enterica, read-out: DIZ; for diameter of the inhibition zone (DIZ): Salmonella enterica subsp. enterica serovar Paratyphi A
In short: (§1)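 Agar well diffusion on nutrient agar. Plates swabbed with 60 µL inoculum, 8 mm wells loaded with 100 µL sample at 1.0 mg/mL, streptomycin standard and control in separate wells. Plates held 20–30 min at 4 °C for diffusion, then 24 h at 37 °C. Zone diameter read in mm; triplicate.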

[2] = Anti-inflammatory activity using bovine serum albumin and egg albumin proteins incubated at 37 degC for 20 mins and then heated to 95 degC for 20 mins by UV-visible Spectrophotometry based protein denaturation method; format: functional
In short: (§2)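 Albumin (bovine serum or egg) at 1% in 50 mM sodium phosphate buffer pH 6.4. Mixture is 0.1 ml test sample (1 mg/ml) plus 0.2 ml albumin, made to 5 ml with buffer. Held 37 °C for 20 min, then 95 °C for 20 min. Cooled to room temperature, turbidity read at 660 nm. % inhibition = (Abs control − Abs sample)/Abs control × 100. Triplicate, averaged.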

[3] = Anti-inflammatory activity at 50 ug/ml using bovine serum albumin and egg albumin proteins incubated at 37 degC for 20 mins and then heated to 95 degC for 20 mins by UV-visible Spectrophotometry based protein denaturation method; format: functional; in short: as §2
U-937 [4] = assay: Anti-inflammatory activity in human U937 cells assessed as inhibition of LPS-induced TNFalpha production at 10 uM pre-incubated for 1 hr before LPS stimulation for 24 hrs by ELISA method; format: functional
In short: (§3)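 Human U937 cells grown in RPMI1640 with 10% FBS at 37 °C, 5% CO2. Differentiated with PMA 30 ng/ml for 24 h. Test compounds added for 1 h, then LPS 1 µg/ml for 24 h. TNF-α and IL-6 in supernatant measured by ELISA. Three independent experiments.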

Salmonella typhi [5] = assay: Antimicrobial activity against Salmonella typhi at 1 mg/ml incubated for 20 to 30 mins followed by incubation for 24 hrs at 37 degC by agar plate method; format: functional, Salmonella enterica subsp. enterica serovar Typhi; conditions: for zone of inhibition at 1000 µg/mL: Salmonella enterica, read-out: DIZ; for diameter of the inhibition zone (DIZ): Salmonella enterica subsp. enterica serovar Typhi; in short: as §1
[6] = Anti-inflammatory activity at 100 ug/ml using bovine serum albumin and egg albumin proteins incubated at 37 degC for 20 mins and then heated to 95 degC for 20 mins by UV-visible Spectrophotometry based protein denaturation method; format: functional; in short: as §2
U-937 [7] = assay: Anti-inflammatory activity in human U937 cells assessed as inhibition of LPS-induced IL6 production at 10 uM pre-incubated for 1 hr before LPS stimulation for 24 hrs by ELISA method; format: functional; in short: as §3
Salmonella typhi [8] = assay: Antimicrobial activity against Salmonella typhi incubated for 12 to 16 hrs followed by plating in nutrient agar by tube dilution method; format: functional; conditions: Salmonella enterica subsp. enterica serovar Typhi
In short: (§4)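 After 12-16 h at 37 °C in tube dilution (500 to 1.9 µg/mL; 1 mL inoculum at OD 0.2), the culture from each tube was plated on nutrient agar. MBC is the concentration at which cells are completely killed.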

Salmonella paratyphi [9] = assay: Antimicrobial activity against Salmonella paratyphi incubated for 12 to 16 hrs followed by plating in nutrient agar by tube dilution method; format: functional; conditions: Salmonella enterica subsp. enterica serovar Paratyphi A; in short: as §4
Micrococcus luteus [10] = assay: Antimicrobial activity against Micrococcus luteus incubated for 12 to 16 hrs by tube dilution method; format: functional
In short: (§5)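 Tube dilution, serial from 500 to 1.9 µg/mL, plus drug-free control tube. Each tube inoculated with 1 mL culture at OD 0.2, incubated 37 °C for 12–16 h. MIC is the lowest concentration with no growth by turbidity. MBC is found by plating each tube on nutrient agar: the lowest concentration at which all cells are killed.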

Micrococcus luteus [11] = assay: Antimicrobial activity against Micrococcus luteus incubated for 12 to 16 hrs followed by plating in nutrient agar by tube dilution method; format: functional; in short: as §5
Micrococcus luteus [12] = assay: Antimicrobial activity against Micrococcus luteus at 1 mg/ml incubated for 20 to 30 mins followed by incubation for 24 hrs at 37 degC by agar plate method; format: functional
In short: (§6)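 Agar well diffusion on nutrient agar. Plates swabbed with 60 µL inoculum; 8 mm wells loaded with 100 µL of compound at 1.0 mg/mL. Held 20–30 min at 4 °C for diffusion, then 24 h at 37 °C. Inhibition zone diameter read in mm. Triplicate.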

Salmonella paratyphi [13] = assay: Antimicrobial activity against Salmonella paratyphi incubated for 12 to 16 hrs by tube dilution method; format: functional; conditions: Salmonella enterica subsp. enterica serovar Paratyphi A
In short: (§7)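 Broth tube dilution, two-fold serial dilutions from 500 to 1.9 µg/mL plus a drug-free control tube. Each tube inoculated with 1 mL culture at OD 0.2 (~McFarland standard), 37 °C for 12-16 h. Turbidity compared with the control tube. MIC is the lowest concentration giving complete growth inhibition.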

Salmonella typhi [14] = assay: Antimicrobial activity against Salmonella typhi incubated for 12 to 16 hrs by tube dilution method; format: functional; conditions: Salmonella enterica subsp. enterica serovar Typhi; in short: as §7
Staphylococcus aureus = assay: Antimicrobial activity against Staphylococcus aureus at 1 mg/ml incubated for 20 to 30 mins followed by incubation for 24 hrs at 37 degC by agar plate method; format: functional; in short: as §6

SMILES	zone of inhibition at 1000 µg/mL (Salmonella paratyphi [1]) [mm]	IC50 [2]	inhibition [3]	inhibition at 10 µM (U-937 [4]) [%]	zone of inhibition at 1000 µg/mL (Salmonella typhi [5]) [mm]	inhibition [6]	inhibition at 10 µM (U-937 [7]) [%]	MBC (Salmonella typhi [8])	diameter of the inhibition zone (DIZ) (Salmonella paratyphi [1])	MBC (Salmonella paratyphi [9])	MIC (Micrococcus luteus [10])	MBC (Micrococcus luteus [11])	diameter of the inhibition zone (DIZ) (Micrococcus luteus [12])	MIC (Salmonella paratyphi [13])	diameter of the inhibition zone (DIZ) (Salmonella typhi [5])	MIC (Salmonella typhi [14])	diameter of the inhibition zone (DIZ) (Staphylococcus aureus)
Cc1ccc(-n2cc(CO)c(-c3ccccc3)n2)cc1C	12	59.79 µg/mL (≈ 215 µM)	66.4%	8.35	14.5	83.6%	46.4										
OCc1cn(-c2ccccc2)nc1-c1ccc(Cl)cc1	12	59.79 µg/mL (≈ 210 µM)	67.2%	3.32		83.6%	24.1										
Cc1ccc(-n2cc(CO)c(-c3ccccc3)n2)cc1	12.5	73.42 µg/mL (≈ 278 µM)	40.5%		17	68.1%	23.8										
Cc1ccc(-c2nn(-c3ccccc3)cc2Cn2cc(CO)nn2)cc1	14	128.89 µg/mL (≈ 373 µM)	21.6%	14.8	15	38.8%	42										
OCc1cn(Cc2cn(-c3ccccc3)nc2-c2ccc(Cl)cc2Cl)nn1	17	65.17 µg/mL (≈ 163 µM)	50.9%	9.9	14	76.7%	39.6										
FC(F)(F)c1ccc(-c2cn(Cc3cn(-c4ccccc4)nc3-c3ccccc3)nn2)c(C(F)(F)F)c1		Not Active	inactive			inactive		inactive	inactive	inactive	inactive	inactive	inactive	inactive	inactive	inactive	inactive
COc1ccc(-c2nn(-c3ccccc3)cc2CN=[N+]=[N-])cc1		Not Active	inactive			inactive		inactive	inactive	inactive	inactive	inactive	inactive	inactive	inactive	inactive	inactive
COC(=O)c1nnn(Cc2cn(-c3ccc(Cl)cc3)nc2-c2ccccc2)c1C(=O)OC		Not Active	inactive			inactive		inactive	inactive	inactive	inactive	inactive	inactive	inactive	inactive	inactive	inactive
Clc1ccc(-n2cc(Cn3cc(-c4ccccc4)nn3)c(-c3ccccc3)n2)cc1		Not Active	inactive			inactive		inactive	inactive	inactive	inactive	inactive	inactive	inactive	inactive	inactive	inactive
FC(F)(F)c1ccccc1-c1cn(Cc2cn(-c3ccccc3)nc2-c2ccccc2)nn1		Not Active	inactive			inactive		inactive	inactive	inactive	inactive	inactive	inactive	inactive	inactive	inactive	inactive
COC(=O)c1nnn(Cc2cn(-c3ccccc3)nc2-c2ccccc2)c1C(=O)OC		Not Active	inactive			inactive		inactive	inactive	inactive	inactive	inactive	inactive	inactive	inactive	inactive	inactive
COC(=O)c1nnn(Cc2cn(-c3ccccc3)nc2-c2ccc(C)cc2)c1C(=O)OC		Not Active	inactive			inactive		inactive	inactive	inactive	inactive	inactive	inactive	inactive	inactive	inactive	inactive
Cc1ccc(-n2cc(Cn3cc(-c4ccccc4)nn3)c(-c3ccccc3)n2)cc1		Not Active	inactive			inactive		inactive	inactive	inactive	inactive	inactive	inactive	inactive	inactive	inactive	inactive
COc1ccc(-c2cn(Cc3cn(-c4ccccc4)nc3-c3ccccc3)nn2)cc1		Not Active	inactive			inactive		inactive	inactive	inactive	inactive	inactive	inactive	inactive	inactive	inactive	inactive
CCOC(=O)c1nnn(Cc2cn(-c3ccc(Cl)cc3)nc2-c2ccccc2)c1C(=O)OCC		Not Active	inactive			inactive		inactive	inactive	inactive	inactive	inactive	inactive	inactive	inactive	inactive	inactive
[N-]=[N+]=NCc1cn(-c2ccc(Cl)cc2)nc1-c1ccccc1		Not Active	inactive			inactive		inactive	inactive	inactive	inactive	inactive	inactive	inactive	inactive	inactive	inactive
